We go through 15 compounds from ChEMBL document CHEMBL2150921, “Synthesis, structure-activity relationships, and docking studies of N-phenylarylformamide derivatives (PAFAs) as non-nucleoside HIV reverse transcriptase inhibitors” (Eur J Med Chem, 2012).

Each structure is given as a SMILES string.

A short description of data set [1]: Therapeutic index, ratio of CC50 for human C8166 cells to EC50 for HIV1 A17 harbouring RT K103N/Y181C mutant infected in human C8166 cells. To be noted: read-out: Ratio CC50/EC50. The format is cell-based. The method, boiled down: (§1)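 CC50 from MTT assay on uninfected C8166 cells (A570/630, dose-response curve, 50% viable cell reduction) divided by EC50 from 3-day syncytium reduction assay in C8166 cells (4 × 10⁵/mL) infected at M.O.I 0.06; syncytia scored microscopically. Values are means of at least two separate experiments.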

Data set [2] has as its system Human immunodeficiency virus 1. The experiment in a line: Antiviral activity against wild type HIV1 3B infected in human C8166 cells assessed as protection against virus-induced cytopathic effect after 3 days by syncytium reduction assay. In kind it is functional, organism-based. To be noted: Human immunodeficiency virus 1, 3B, C8166, 72 h. The method, boiled down:
(§2)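 C8166 cells (4 × 10⁵/mL) infected at MOI 0.06 in presence of graded compound concentrations; AZT and GW678248 as drug controls. After 3 days culture, syncytia (multinucleated giant cells) counted under inverted microscope; EC50 taken as concentration blocking 50% syncytium formation. Mean of at least two separate experiments.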
For orientation: Protection from cytopathic effect is a common read-out in antiviral testing.

In data set [3] the target is Human immunodeficiency virus type 1 reverse transcriptase (Human immunodeficiency virus 1, UniProt Q72547). The experiment in a line: Inhibition of wild type HIV1 reverse transcriptase activity using poly (rA)/oligo (dT)15 homopolymer template after 1 hr by ELISA. The method, boiled down:
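Wild-type RT; oligo(dT) immobilized on plates, poly(rA) template, biotin-11-dUTP incorporation. Reaction: 50 mM Tris-HCl pH 8.3, 3 mM MgCl2, 75 mM KCl, 5 mM DTT, 0.13 mg/mL BSA, […]; 37 °C, 1 h. Detection by streptavidin-alkaline phosphatase and PNPP (30 min, 37 °C), stopped with 0.5 M NaOH.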

The test system of data set [4] is Human immunodeficiency virus 1. The experiment in a line: Antiviral activity against HIV1 A17 harbouring RT K103N/Y181C mutant infected in human C8166 cells assessed as protection against virus-induced cytopathic effect after 3 days by syncytium reduction assay. The format is functional, organism-based. To be noted: Human immunodeficiency virus 1, A17, C8166, 72 h. In a few lines: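 C8166 cells (4 × 10⁵/mL) infected at M.O.I 0.06 in the presence of various compound concentrations; cultured 3 days, syncytia (multinucleated giant cells) scored under inverted microscope; EC50 = concentration blocking syncytia formation by 50%. AZT and GW678248 as drug controls. Mean of at least two separate experiments.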

The next data set concerns C8166. The experiment in a line: Cytotoxicity against human C8166 cells assessed as decrease in cell viability by MTT assay. The format is functional. In a few lines:
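Uninfected C8166 cells exposed to compound; viability read by MTT colorimetric assay at A570/630. CC50, the concentration reducing viable cells by 50%, taken from dose-response curve. Mean of at least two separate experiments.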
On the technique in general: Tetrazolium dyes change colour on reduction, which living cells bring about.

In data set [5] the test system is Human immunodeficiency virus 2. The experiment in a line: Antiviral activity against HIV2 ROD infected in human C8166 cells assessed as protection against virus-induced cytopathic effect after 3 days by syncytium reduction assay. The format is functional, organism-based. To be noted: Human immunodeficiency virus 2, ISOLATE ROD, C8166, 72 h. The method, boiled down:
as §2

Data set [6] is described as follows: Therapeutic index, ratio of CC50 for human C8166 cells to EC50 for wild type HIV1 3B infected in human C8166 cells. The format is cell-based. The following applies: C8166 cells infected with wild type HIV1 3B, read-out: Ratio CC50/EC50. The method, boiled down: as §1

For `Cc1cc(S(N)(=O)=O)ccc1NC(=O)COc1ccc(Cl)cc1C(=O)c1cc(Cl)cc(C#N)c1`, in data set [1], the selectivity ratio was over 1.37e+06. Moreover, the EC50 (in general, the concentration that produces a half-maximal response) stood at 0.000103 µM in data set [2] and 0.00028 µM in data set [4]. Besides, the IC50 – broadly, the concentration that inhibits the measured activity by half – in data set [3] came to 0.00269 µM. In addition, the half-maximal cytotoxic concentration (CC50) (in general, the concentration at which the toxic effect on the cells reaches its halfway point) with C8166 is over 387 µM.

For `Cc1ccc(C(=O)Nc2cc(Cl)ccc2OCC(=O)Nc2ccc(S(N)(=O)=O)cc2C)cc1C`, the selectivity ratio came to 836 in data set [1] and 261000 in data set [6]. Moreover, the concentration giving a half-maximal response (EC50) was determined as 0.00032 µM in data set [2], 4.37 µM in data set [5] and 0.1 µM in data set [4]. This compound showed a 50% inhibitory concentration (IC50) in data set [3] of 0.00114 µM. Moreover, the CC50 in the data set on C8166 worked out at 84.1 µM.

In the case of `Cc1cc(S(N)(=O)=O)ccc1NC(=O)COc1ccc(Cl)cc1NC(=O)c1cc(Cl)cc(C#N)c1`, the selectivity ratio in data set [1] was 454; in data set [6], 136000. Besides, the EC50 amounted to 0.00096 µM in data set [2], 23.2 µM in data set [5] and 0.29 µM in data set [4]. In addition, the IC50 in data set [3] is 0.00205 µM. Moreover, the 50% cytotoxic concentration (CC50) in the data set on C8166 worked out at 131 µM.

For the compound `COc1ccc(C(=O)Nc2cc(Cl)ccc2OCC(=O)Nc2ccc(S(N)(=O)=O)cc2C)cc1`, the selectivity ratio was found to be 3.85 in data set [1] and 340 in data set [6]. Moreover, the half-maximal effective concentration (EC50) was determined as 0.204 µM in data set [2], 58.8 µM in data set [5] and 18.1 µM in data set [4]. In the data set on C8166, the half-maximal cytotoxic concentration (CC50) is 69.5 µM.

`Cc1ccc(C(=O)Nc2cc(Cl)ccc2OCC(=O)Nc2ccc(S(N)(=O)=O)cc2C)cc1`: the selectivity ratio in data set [1] was found to be 58.2; in data set [6], 10600. Further, the EC50 is 0.0051 µM in data set [2], 57.3 µM in data set [5] and 0.93 µM in data set [4]. The CC50 in the data set with C8166 turned out to be 54.2 µM.

Regarding `Cc1cc(S(N)(=O)=O)ccc1NC(=O)COc1ccc(Cl)cc1NC(=O)c1ccccc1[N+](=O)[O-]`, the selectivity ratio was 188 in data set [1] and 185000 in data set [6]. For the same compound, the values for the 50% effective concentration (EC50) in data set [2], in data set [5] and in data set [4] were 0.0003 µM, 11.8 µM and 0.29 µM, respectively. Also, the 50% cytotoxic concentration (CC50) in the data set with C8166 amounted to 54.8 µM.

Regarding `Cc1cc(S(N)(=O)=O)ccc1NC(=O)COc1ccc(Cl)cc1NC(=O)c1cc(Cl)ccc1Cl`, the selectivity ratio in data set [1] came out at 100; in data set [6] it was 18000. The concentration giving a half-maximal response (EC50) in data set [2] was 0.00234 µM; in data set [5], 21.6 µM; in data set [4], 0.42 µM. Also, the 50% cytotoxic concentration (CC50) in the data set on C8166 stood at 42.1 µM.

Take `Cc1cc(S(N)(=O)=O)ccc1NC(=O)COc1ccc(Cl)cc1NC(=O)c1ccccc1C`: the values for the selectivity ratio in data set [1] and in data set [6] were 29.4 and 3750, respectively. Further, the 50% effective concentration (EC50) in data set [2] is 0.0179 µM; in data set [5], 55.5 µM; in data set [4], 2.29 µM. In addition, the CC50 in the data set with C8166 came out at 67.3 µM.

On to `Cc1ccc(C(=O)Nc2cc(Cl)ccc2OCC(=O)Nc2ccc(S(N)(=O)=O)cc2C)c(C)c1`, for which the selectivity ratio in data set [1] worked out at 543; in data set [6] it was 85300. Moreover, the values for the 50% effective concentration (EC50) in data set [2], in data set [5] and in data set [4] were 0.00056 µM, 41.4 µM and 0.09 µM, respectively. The CC50 with C8166 stood at 47.6 µM.

`Cc1cc(S(N)(=O)=O)ccc1NC(=O)COc1ccc(Cl)cc1NC(=O)c1cc(Cl)cc(Br)c1`: the selectivity ratio in data set [1] stood at 4.11; in data set [6], 37. Also, the EC50 stood at 3.09 µM in data set [2], 61.5 µM in data set [5] and 27.8 µM in data set [4]. Besides, the half-maximal cytotoxic concentration (CC50) in the data set with C8166 was found to be 114 µM.

On to `Cc1cc(S(N)(=O)=O)ccc1NC(=O)COc1ccc(Cl)cc1NC(=O)c1ccc(Cl)c(Cl)c1`, for which the selectivity ratio in data set [1] worked out at 138; in data set [6], 3060. Further, the EC50 in data set [2] came to 0.0514 µM; in data set [5], 55.5 µM; in data set [4], 1.14 µM. In addition, in the data set on C8166, the CC50 amounted to 158 µM.

Consider `Cc1cc(S(N)(=O)=O)ccc1NC(=O)COc1ccc(Cl)cc1NC(=O)c1ccc(Cl)cc1Cl`, for which the selectivity ratio in data set [1] is 187; in data set [6] it was 20600. For the same compound, the results for the EC50 in data set [2], in data set [5] and in data set [4] were 0.00297 µM, 14.4 µM and 0.33 µM, respectively. Moreover, in the data set with C8166, the CC50 was 61.1 µM.

Consider `Cc1cc(S(N)(=O)=O)ccc1NC(=O)COc1ccc(Cl)cc1NC(=O)c1ccc2ccccc2c1`, for which the selectivity ratio in data set [1] worked out at 4.22; in data set [6], 373. The values for the 50% effective concentration (EC50) in data set [2], in data set [5] and in data set [4] were 0.101 µM, 31.6 µM and 8.91 µM, respectively. For the same compound, the cytotoxic concentration (CC50) with C8166 is 37.6 µM.

As to `Cc1cc(S(N)(=O)=O)ccc1NC(=O)COc1ccc(Cl)cc1NC(=O)c1cccc([N+](=O)[O-])c1`, the results for the selectivity ratio in data set [1] and in data set [6] were 128 and 89400, respectively. The EC50 in data set [2] came to 0.00066 µM; in data set [5], 36.1 µM; in data set [4], 0.46 µM. Moreover, the cytotoxic concentration (CC50) with C8166 is 58.8 µM.

With `Cc1cc(S(N)(=O)=O)ccc1NC(=O)COc1ccc(Cl)cc1NC(=O)/C=C/c1ccccc1`, the selectivity ratio amounted to 1.06 in data set [1] and 2 in data set [6]. In addition, the concentration giving a half-maximal response (EC50) in data set [2] turned out to be 95.4 µM; in data set [5], 77.5 µM; in data set [4] it was 154 µM. The cytotoxic concentration (CC50) in the data set with C8166 is 163 µM.
